Measured values as given in publication PMC10824272 (Biomedicine & pharmacotherapy = Biomedecine & …, 2023).
“Also recorded” adds a separate entry of the source.

Experiments:
SW480^cld1 cells [1] = assay: Cell viability; format: cell-based, human
Outline: (§1)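 Claudin-1-overexpressing SW480cld1 and SW620 cells grown in RPMI with 10% FBS and exposed for 72 hours to a range of test compound concentrations. Viability measured by PrestoBlue reagent. EC50 calculated from the concentration–viability data.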

SW620 cells [2] = assay: Cell viability; format: cell-based, human
Outline: as §1

HCT116 cells [3] = assay: Cell viability; format: cell-based, human; conditions: 25 & 50μM
Outline: (§2)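 Cells maintained in RPMI plus 10% FBS. Viability read with PrestoBlue reagent per kit protocol after 72 h exposure to test compound.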

SW480^cld2 cells = assay: Cell viability; format: cell-based, human; conditions: 25 & 50μM
Outline: as §2

SW480 cells = assay: Cell viability; format: cell-based, human; conditions: even at 25μM
SW480^cld1 cells [4] = assay: Anoikis-induced apoptosis assay; format: cell-based
Outline: (§3)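 Anoikis induced by plating cells on poly-HEMA-coated culture plates. Apoptosis quantified with a cell death detection ELISA. Parental lines were cultured in RPMI with 10% FBS. Claudin-1-overexpressing SW480 and claudin-1-knockdown SW620 derivatives were used.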

SW620 cells [5] = assay: Anoikis-induced apoptosis assay; format: cell-based
HCT116 cells [6] = assay: Anoikis-induced apoptosis assay; format: cell-based, human; conditions: claudin-1 deficient HCT116
SW620^1C cells = assay: Anoikis-induced apoptosis assay; format: cell-based, human; conditions: claudin-1 knockdown SW620^1C
Outline: as §3

SW620 cells [7] = assay: Transwell matrigel invasion assay; format: cell-based, human; conditions: I-6; claudin-1 overexpressed SW620
SW480^cld1 cells [8] = assay: Transwell matrigel invasion assay; format: cell-based, human; conditions: I-6; claudin-1 overexpressed SW480^cld1
HCT116 cells [9] = assay: Transwell matrigel invasion assay; format: cell-based, human; conditions: I-6; claudin-1 deficient HCT116
[10] = system: SW480^cld1 xenograft tumor; assay: Subcutaneous xenograft tumor study; format: in vivo, athymic nude mice
Outline: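 Cells implanted subcutaneously in athymic nude mice, n = 5 per group, vehicle controls. For SW480cld1 with I-6, once-weekly dosing started 10 days after implantation, once tumors were palpable, for two weeks. Caliper volume over time, formula […]. Ki67 and cleaved PARP by IHC. Behavior and body weight monitored.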

[11] = system: colon tumoroids from APC^min/+ / claudin-1 mice; assay: Tumoroid culture apoptosis; format: cell-based
Outline: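 Colon tumors from APCmin/+/claudin-1 mice washed in ice-cold PBS and digested with collagenase-containing buffer. Single cells pelleted at 200 x g for 3 min, embedded in Matrigel and plated as tumoroids. Tumoroids exposed to test compound alone or with 5 μM 5-FU, then scored for apoptosis.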

[12] = Plasma pharmacokinetics in mice; format: in vivo
Outline: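 I-6 given as a single 1 mg/kg intravenous dose to C57BL6 mice (n=5), with serial blood sampling. PDS-0330 given at 5 mg/kg by oral gavage or IP, with ~100 μl blood drawn from the maxillary vein at 5, 15, 30 min and 1, 2, 4, 6, 8, 24 h. Plasma levels in ng/ml; non-compartmental parameters.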

[13] = Tissue bio-distribution in mice; format: in vivo; conditions: both, mouse, liver, po, 5 mg/kg
[14] = Metabolic stability, phase I; format: in vitro ADME, human; conditions: HLM, phase I metabolism, 60 min
Outline: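 Phase I stability in human liver microsomes (20 mg/ml stock), 100 mM potassium phosphate pH 7.4, 10 mM MgCl2, 2 mM NADPH. Mix pre-incubated 10 min at 37 °C. Output is percent parent remaining per time point. Elimination rate constant taken from first-order plot of ln area ratio versus time.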

[15] = biological target: T1, claudin-1/Src association (Homo sapiens, UniProt O95832); assay: Proximity ligation assay; format: cell-based
T1 sequence (O95832 1-211): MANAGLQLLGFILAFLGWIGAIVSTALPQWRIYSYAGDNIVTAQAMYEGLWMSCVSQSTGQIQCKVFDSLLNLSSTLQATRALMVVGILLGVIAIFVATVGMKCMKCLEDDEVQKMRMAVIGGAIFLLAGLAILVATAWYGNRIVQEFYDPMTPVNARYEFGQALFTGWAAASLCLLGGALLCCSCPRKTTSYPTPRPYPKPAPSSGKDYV

[16] = system: pSrc, pAkt, Bcl2, Bcl-xL, survivin, cleaved PARP in SW620 and SW480^cld1 cells; assay: Immunoblotting of signaling and apoptosis markers; format: cell-based, human; conditions: I-6, SW480^cld1 cells
Outline: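 Treated cells (vehicle or 12.5 and 25 μM) lysed. 10–30 μg protein per lane resolved by SDS-PAGE and immunoblotted, with enhanced chemiluminescence detection on film. Antibodies included p-Src (Tyr416), pAkt and total Akt, with GAPDH or β-actin as loading reference.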

[17] = I-6 1mg/kg intravenous, mice, plasma, 1 mg/kg
[18] = both, C57BL6, mouse, plasma, iv, 1 mg/kg

## COc1cc2ccccc2cc1C(=O)NC(=S)Nc1ccc(-c2nc3ccccc3[nH]2)cc1 [I-6, N-((4-(1H-benzo[d]imidazol-2-yl)phenyl)carbamothioyl)-3-methoxy-2-naphthamide]
SW480^cld1 cells [1]; 25 & 50μM, P<0.001
  cell viability: significantly decreases cell viability
SW480^cld1 cells [1]; Homo sapiens, 72 h, read-out: EC50, cell viability
  EC50: 28.4 µM
SW480^cld1 cells [1]; I-6 0.625μM-20μM with 5-FU 5μM
  effect with 5-FU on cell growth: synergistic effect
SW620 cells [2]; 25 & 50μM, P<0.001
  cell viability: significantly decreases cell viability
SW620 cells [2]; Homo sapiens, SW-620, 72 h, read-out: EC50, cell viability
  EC50: 24.8 µM
HCT116 cells [3]
  cell viability: no significant impact
SW480^cld2 cells
  cell viability: no significant impact
SW480 cells
  impact on SW480 cells: no significant impact
SW480^cld1 cells [4]; claudin-1 overexpressed SW480^cld1
  resistance to anoikis: dramatically inhibits anoikis resistance; also recorded: inhibition of resistance to anoikis
SW480^cld1 cells [4]; co-treatment with 5-FU
  effect with 5-FU on anoikis resistance: synergistic effect
SW620 cells [5]; claudin-1 overexpressed SW620
  resistance to anoikis: inhibition of resistance to anoikis
SW620 cells [5]; co-treatment with 5-FU
  effect with 5-FU on anoikis resistance: synergistic effect
HCT116 cells [6]
  resistance to anoikis: no effect
SW620^1C cells
  resistance to anoikis: no effect
SW620 cells [7]
  invasion: suppresses invasion
SW480^cld1 cells [8]
  invasion: suppresses invasion
HCT116 cells [9]
  invasion: no effect
[10]; I-6 10 mg/kg
  Ki67 expression in tumors (IHC): significantly inhibited
  cleaved PARP in tumors (IHC): significantly increased
[10]; I-6 10 mg/kg once/week, vs vehicle
  tumor volume and weight at necropsy: significantly reduced
[10]; co-treatment with 5-FU, nude mice
  effect with 5-FU on development of xenograft tumor: synergistic effect
[10]; during I-6 / 5-FU xenograft studies
  mouse behavior or weight: no obvious changes
[11]; I-6 25μM with 5-FU 5μM
  effect with 5-FU on induction of apoptosis in tumoroids: synergistic effect
[11]; I-6 25μM, 48 hours
  rate of apoptosis in tumoroids: significantly increased
[12]; I-6 1mg/kg intravenous, mice
  time up to which detectable in plasma: up to 24 h
[12]; [17]
  AUC0- ∞: 1207.1 ± 35.6 ng·h/mL
  C0: 798.3 ± 277.2 ng/mL
[12]; I-6 oral 5mg/kg, mice
  time of plasma peak concentration: 2 h
[12]; [18]
  AUC(0-t): 1140 ± 59.6 ng·h/mL
  MRT: 5.6 ± 1.2 h
  half-life: 7 ± 1.6 h
[12]; both, C57BL6, mouse, plasma, iv, 1 mg/kg, AUC0- ∞, I-6 1mg/kg intravenous, mice
  AUC(0-inf): 1140 ng·h/mL
[12]; both, C57BL6, mouse, plasma, iv, 1 mg/kg, C0, I-6 1mg/kg intravenous, mice
  C0: 798 ng/mL
[12]; both, C57BL6, mouse, plasma, iv, 1 mg/kg, Vd, I-6 1mg/kg intravenous, mice
  Vd: 8.4 ± 2.1 L/kg
[12]; both, C57BL6, mouse, plasma, iv, 1 mg/kg, Vss, I-6 1mg/kg intravenous, mice
  Vd: 4.7 ± 1.1 L/kg
[12]; both, mouse, plasma, po, 5 mg/kg
  Cmax: 2.8 ng/mL
[13]
  concentration at 24 h: 65 ng/g
[14]
  drug remaining after 60 min: 49%
[15]
  association of claudin-1 with Src: significantly interferes
[16]
  Src phosphorylation: significantly interferes
